Our source for the MIC values is ChEMBL document CHEMBL1137088, “Distamycin analogues with enhanced lipophilicity: synthesis and antimicrobial activity” (2004).

One experiment concerns Aspergillus nidulans. Nature of the experiment: Antifungal activity against Aspergillus nidulans CABI 0160037 strain. The format is functional.
Experiment [1] has as its system Staphylococcus aureus. Description: Antibacterial activity against methicillin-resistant Staphylococcus aureus (MRSA) PHLS M1 strain. The format is functional. The procedure, abridged:
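Read-out is the minimum inhibitory concentration, reported in µM. Amoxycillin is tested alongside as the reference antibiotic.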

In experiment [2] the test system is Mycolicibacterium fortuitum. Description: Antibacterial activity against Mycobacterium fortuitum NCTC 10394 strain. In kind it is functional.
Experiment [3] in a line: Antifungal activity against Candida albicans NCPF 3179 strain; na = not active. The format is functional.
The test system of a further experiment is Escherichia coli. Description: Antibacterial activity against Escherichia coli NCTC 9001 strain. In kind it is functional, organism-based.
Experiment [4] has as its system Aspergillus niger. Description: Antifungal activity against Aspergillus niger IMI17454 strain. The following applies: Aspergillus niger; read-out: MIC. The format is functional.
Experiment [5] in a line: Antibacterial activity against Proteus vulgaris NCTC 4175 strain; na = not active. In kind it is functional.
Experiment [6] relates to Staphylococcus aureus. Description: Antibacterial activity against Staphylococcus aureus NCTC 6571 strain; na = not active. The format is functional, organism-based.
The next experiment has as its system Enterobacter cloacae. Description: Antibacterial activity against Enterobacter cloacae NCTC 10005 strain. In kind it is functional, organism-based.
Experiment [7] deals with Klebsiella aerogenes. Description: Antibacterial activity against Klebsiella aerogenes WRL CN 345 strain. Particulars: Klebsiella aerogenes, WRL CN 375; read-out: MIC. The format is functional, WRL CN 375.
Experiment [8] relates to Enterococcus faecalis. Nature of the experiment: Antibacterial activity against Streptococcus faecalis NCTC 775 strain. In kind it is functional.
Experiment [9] has as its system Aspergillus niger. Description: Antifungal activity against Aspergillus niger IMI17454 strain; na = not active. The format is functional.
For experiment [10], the system named is Staphylococcus aureus. Description: Antibacterial activity against Staphylococcus aureus NCTC 6571 strain. In kind it is functional.
Experiment [11] in a line: Antibacterial activity against Enterobacter cloacae NCTC 10005 strain. In kind it is functional.
A further experiment deals with Candida albicans. Nature of the experiment: Antifungal activity against Candida albicans NCPF 3179 strain. The format is functional. The following applies: Candida albicans; read-out: MIC.
For a further experiment, the system named is Proteus vulgaris. Description: Antibacterial activity against Proteus vulgaris NCTC 4175 strain. The format is functional.
Experiment [12] relates to Staphylococcus aureus. Nature of the experiment: Antibacterial activity against MRSA PHLS M1 strain; na = not active. In kind it is functional, organism-based.
Experiment [13] has as its system Enterococcus faecalis. Description: Antibacterial activity against Streptococcus faecalis NCTC 775 strain; na = not active. The format is functional, organism-based.
The test system of experiment [14] is Klebsiella aerogenes. Description: Antibacterial activity against Klebsiella aerogenes WRL CN 345 strain; na = not active. In kind it is functional, organism-based.

≈ marks a conversion by molar mass, not a printed value. Calls of active or inactive are those of the source. The rule behind the calls is not given here.

Take `Cc1sccc1C(=O)Nc1cc(C(=O)Nc2cc(C(=O)Nc3cc(C(=O)NCCCN(C)C)n(C)c3)n(C)c2)n(C)c1`: the MIC came to 70.8 µM (≈ 42 µg/mL) against Aspergillus nidulans; 141 µM (≈ 83.6 µg/mL) in the experiment with Staphylococcus aureus [1]; 35.4 µM (≈ 21 µg/mL) in experiment [2]; 141 µM (≈ 83.6 µg/mL) in the experiment on Aspergillus niger [4]; 70.8 µM (≈ 42 µg/mL) in the experiment on Klebsiella aerogenes [7]; 141 µM (≈ 83.6 µg/mL) in the experiment with Enterococcus faecalis [8]. For the same compound, the MIC entry (in experiment [3]; in the experiment on Escherichia coli; in experiment [5]; in the experiment with Staphylococcus aureus [6]; in the experiment with Enterobacter cloacae) was “inactive” in each case.
Turning to `CN(C)CCCNC(=O)c1cc(NC(=O)c2cc(NC(=O)c3cc(NC=O)cn3C)cn2CC2CC2)cn1C`, the MIC entry (with Aspergillus niger [9]; in the experiment on Escherichia coli; in experiment [5]) was “inactive” each time. For the same compound, the MIC in the experiment on Aspergillus nidulans stood at 153 µM (≈ 82.1 µg/mL); in the experiment with Staphylococcus aureus [1] it was 76.9 µM (≈ 41.3 µg/mL); in [2], 38.4 µM (≈ 20.6 µg/mL); in the experiment on Staphylococcus aureus [10], 153 µM (≈ 82.1 µg/mL); in the experiment with Klebsiella aerogenes [7], 38.4 µM (≈ 20.6 µg/mL); in experiment [11], 76.9 µM (≈ 41.3 µg/mL). Also, the MIC with Candida albicans and against Enterococcus faecalis [8] was 76.9 µM (≈ 41.3 µg/mL) throughout.
With `CCn1cc(NC(=O)c2cc(NC(=O)c3cc(NC=O)cn3C)cn2C)nc1C(=O)NCCCN(C)C`, the MIC entry (in the experiment on Aspergillus niger [9]; in experiment [3]; with Escherichia coli; in the experiment on Staphylococcus aureus [12]; in the experiment on Staphylococcus aureus [6]; in the experiment with Enterobacter cloacae) was “inactive” in each case. Moreover, in the experiment on Enterococcus faecalis [13], the MIC entry is “inactive”. Moreover, the MIC against Aspergillus nidulans was 160 µM (≈ 81.9 µg/mL); in [2] it was 160 µM (≈ 81.9 µg/mL); against Proteus vulgaris, 160 µM (≈ 81.9 µg/mL); with Klebsiella aerogenes [7], 40 µM (≈ 20.5 µg/mL).
Turning to `OC(Cn1cncn1)(Cn1cncn1)c1ccc(F)cc1F` [FLUCONAZOLE], the minimal inhibitory concentration (MIC) in the experiment with Aspergillus nidulans is 90.8 µM (≈ 27.8 µg/mL); in experiment [3], 81.6 µM (≈ 25 µg/mL); in the experiment with Aspergillus niger [4] it was greater than 300 µM.
As for `CC1(C)S[C@@H]2[C@H](NC(=O)[C@H](N)c3ccc(O)cc3)C(=O)N2[C@H]1C(=O)O` [AMOXICILLIN], the minimum inhibitory concentration (MIC) with Staphylococcus aureus [1] worked out at 16.1 µM (≈ 5.88 µg/mL); in experiment [2], 16.1 µM (≈ 5.88 µg/mL); with Proteus vulgaris, 4 µM (≈ 1.46 µg/mL); in the experiment with Staphylococcus aureus [10] it was 0.49 µM (≈ 0.179 µg/mL); with Klebsiella aerogenes [7], 8.1 µM (≈ 2.96 µg/mL); in experiment [11], 4 µM (≈ 1.46 µg/mL). Moreover, in the experiment on Enterococcus faecalis [8], it took 0.49 µM (≈ 0.179 µg/mL) to inhibit growth (MIC).
Turning to `CC(C)c1sc(NC(=O)c2cc(NC(=O)c3cc(NC=O)cn3C)cn2C)nc1C(=O)NCCCN(C)C`, the minimum inhibitory concentration (MIC) against Aspergillus nidulans came out at 76.1 µM (≈ 41.3 µg/mL); with Staphylococcus aureus [1], 38.1 µM (≈ 20.7 µg/mL); in [2] it was 19 µM (≈ 10.3 µg/mL); with Aspergillus niger [4], 76.1 µM (≈ 41.3 µg/mL); with Proteus vulgaris it was 9.5 µM (≈ 5.16 µg/mL); against Staphylococcus aureus [10], 4.7 µM (≈ 2.55 µg/mL). The MIC stood at 76.2 µM (≈ 41.4 µg/mL) in the experiment on Klebsiella aerogenes [7], 76.2 µM (≈ 41.4 µg/mL) in experiment [11], 76.1 µM (≈ 41.3 µg/mL) in the experiment on Candida albicans and 9.5 µM (≈ 5.16 µg/mL) against Enterococcus faecalis [8]. Moreover, the MIC result with Escherichia coli was “inactive”.
Consider `COc1cccc(C(=O)Nc2cc(C(=O)Nc3cc(C(=O)Nc4cc(C(=O)NCCCN(C)C)n(C)c4)n(CCC(C)C)c3)n(C)c2)c1`, for which the MIC entry (in the experiment on Aspergillus niger [9]; in [3]; in the experiment with Escherichia coli; in experiment [5]; with Enterobacter cloacae; in the experiment with Klebsiella aerogenes [14]) was “inactive” each time. For the same compound, the minimum inhibitory concentration (MIC) against Staphylococcus aureus [1] is 2 µM (≈ 1.32 µg/mL); in experiment [2], 32.4 µM (≈ 21.3 µg/mL); against Staphylococcus aureus [10] it was 16.2 µM (≈ 10.7 µg/mL); in the experiment on Enterococcus faecalis [8], 16.2 µM (≈ 10.7 µg/mL).
`CN(C)CCCNC(=O)c1cc(NC(=O)c2cc(NC(=O)c3cc(NC(=O)/C=C/c4ccccc4)cn3C)cn2C)cn1C`: the MIC in the experiment with Aspergillus nidulans came to 70.2 µM (≈ 42 µg/mL); against Staphylococcus aureus [1] it was 140 µM (≈ 83.8 µg/mL); in [2] it was 140 µM (≈ 83.8 µg/mL); with Aspergillus niger [4], 140 µM (≈ 83.8 µg/mL); with Proteus vulgaris it was 70 µM (≈ 41.9 µg/mL); in the experiment on Staphylococcus aureus [10], 8.8 µM (≈ 5.27 µg/mL). For the same compound, the minimum inhibitory concentration (MIC) in the experiment on Klebsiella aerogenes [7] amounted to 70.2 µM (≈ 42 µg/mL); in experiment [11], 70.2 µM (≈ 42 µg/mL); in the experiment on Candida albicans it was 35.1 µM (≈ 21 µg/mL); against Enterococcus faecalis [8], 8.8 µM (≈ 5.27 µg/mL). The MIC result in the experiment on Escherichia coli was “inactive”.
`COc1cccc(C(=O)Nc2cc(C(=O)Nc3cc(C(=O)Nc4cc(C(=O)NCCCN5CCN(C)CC5)n(C)c4)n(CCC(C)C)c3)n(C)c2)c1`: the minimal inhibitory concentration (MIC) in the experiment on Aspergillus nidulans turned out to be 30.2 µM (≈ 21.6 µg/mL); against Staphylococcus aureus [1], 121 µM (≈ 86.4 µg/mL); in experiment [2], 121 µM (≈ 86.4 µg/mL); with Aspergillus niger [4] it was 121 µM (≈ 86.4 µg/mL); against Proteus vulgaris, 121 µM (≈ 86.4 µg/mL); against Staphylococcus aureus [10], 60 µM (≈ 42.8 µg/mL). The MIC in the experiment on Klebsiella aerogenes [7] stood at 121 µM (≈ 86.4 µg/mL); in experiment [11], 121 µM (≈ 86.4 µg/mL); in the experiment with Candida albicans it was 121 µM (≈ 86.4 µg/mL); against Enterococcus faecalis [8] it was 60.4 µM (≈ 43.1 µg/mL). The MIC result with Escherichia coli was “inactive”.
